{"source": "ChEMBL document CHEMBL4699485", "about": "“Discovery and Development of SPR519 as a Potent, Selective, and Orally Bioavailable Inhibitor of PI3Kα and mTOR Kinases for the Treatment of Solid Tumors” (J Med Chem, 2020)", "key": {"[1]": {"system": "SK-OV-3", "test": "Antitumor activity against human SK-OV-3 cells xenografted in po dosed CD1 nude mouse assessed as reduction in tumor volume administered once daily for 27 days and measured at 3 days interval during compound dosing", "format": "functional, organism-based", "settings": "dose mg/kg 2.5-10, time 27.0 day", "method_in_brief": "(§1)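 Female CD1 nude mice bearing subcutaneous SK-OV-3 xenografts, randomized at average tumor size 120–130 mm³, five per group. Given oral doses of 2.5, 5 or 10 mg/kg once daily for 27 days alongside a vehicle control. Tumor volume from caliper length and width as (width² × length)/2, tracked every third day. Two-way ANOVA with Dunnett's test, n=5.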"}, "[2]": {"test": "Cmax in Swiss mouse at 10 mg/kg, po via gavage by LC-MS/MS analysis", "format": "ADME, organism-based", "design": "route oral, dose 10 mg/kg", "settings": "in vivo", "method_in_brief": "(§2)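 Female Swiss mice (n=3/group), fasted overnight, given single oral gavage dose in 0.5% CMC/0.5% Tween 80 (10 mL/kg) at 1, 3 or 10 mg/kg. Serial blood sampling at 0.16–8 h into heparinized tubes. Plasma extracted with acetonitrile containing verapamil internal standard and quantified by LC-MS/MS. Cmax, Tmax, AUC and t1/2 derived from the concentration–time profile.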"}, "[3]": {"biological_target": "Receptor-type tyrosine-protein kinase FLT3 (Homo sapiens) (UniProt P36888)", "sequence (P36888 whole entry)": "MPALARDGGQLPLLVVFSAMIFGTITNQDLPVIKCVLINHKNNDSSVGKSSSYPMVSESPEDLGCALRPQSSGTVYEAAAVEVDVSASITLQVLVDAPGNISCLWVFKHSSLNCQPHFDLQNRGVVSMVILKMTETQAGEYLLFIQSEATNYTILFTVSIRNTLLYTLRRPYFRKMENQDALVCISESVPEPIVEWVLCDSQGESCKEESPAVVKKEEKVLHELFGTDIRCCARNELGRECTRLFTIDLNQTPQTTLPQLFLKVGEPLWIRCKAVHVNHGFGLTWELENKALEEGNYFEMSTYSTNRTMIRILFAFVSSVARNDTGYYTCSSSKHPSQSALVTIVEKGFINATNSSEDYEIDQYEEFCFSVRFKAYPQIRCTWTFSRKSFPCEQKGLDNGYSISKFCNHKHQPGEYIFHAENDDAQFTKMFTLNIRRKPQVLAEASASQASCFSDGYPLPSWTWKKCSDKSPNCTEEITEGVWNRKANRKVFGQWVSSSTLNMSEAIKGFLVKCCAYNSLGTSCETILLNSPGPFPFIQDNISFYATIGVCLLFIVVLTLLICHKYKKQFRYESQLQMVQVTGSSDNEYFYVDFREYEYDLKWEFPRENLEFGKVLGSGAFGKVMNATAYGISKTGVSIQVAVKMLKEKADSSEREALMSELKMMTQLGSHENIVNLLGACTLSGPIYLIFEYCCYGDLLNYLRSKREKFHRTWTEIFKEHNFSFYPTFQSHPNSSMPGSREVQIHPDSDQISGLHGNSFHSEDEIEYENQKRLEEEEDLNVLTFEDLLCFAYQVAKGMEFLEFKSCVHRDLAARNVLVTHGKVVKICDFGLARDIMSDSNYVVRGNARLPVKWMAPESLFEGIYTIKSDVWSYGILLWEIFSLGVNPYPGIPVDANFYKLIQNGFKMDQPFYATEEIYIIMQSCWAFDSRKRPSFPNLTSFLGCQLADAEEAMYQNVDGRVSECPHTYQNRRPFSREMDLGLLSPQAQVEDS", "test": "Inhibition of human FLT3 at 1 uM using fluorescently labeled peptide substrate measured after 3 hrs by microfluidic mobility shift assay relative to control", "method_in_brief": "(§3)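 Single-concentration screen at 1 µM in duplicate, 1% final DMSO. Kinase (typically 1 nM), fluorescently labeled peptide substrate (typically 1 µM), ATP at Km and Mg²⁺ incubated about 3 h at 25 °C, then EDTA-quenched. Substrate and phosphorylated product separated by microfluidic electrophoresis and quantified by fluorescence.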"}, "[4]": {"system": "HCT-116", "test": "Antitumor activity against human HCT-116 cells xenografted in po dosed CD1 nude mouse assessed as reduction in tumor volume administered once daily for 21 days and measured at 3 days interval during compound dosing", "format": "functional, organism-based", "settings": "dose mg/kg 2.5-20, time 21.0 day", "method_in_brief": "(§4)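 Female CD1 nude mice bearing subcutaneous HCT116 xenografts, randomized at average tumor size 120–130 mm³, five per group. Dosed orally once daily at 2.5, 5, 10 or 20 mg/kg for 21 days alongside a vehicle control. Caliper measurement of tumor volume as (width² × length)/2, monitored every third day.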"}, "[5]": {"biological_target": "High affinity nerve growth factor receptor (Homo sapiens) (UniProt P04629)", "sequence (P04629 33-796 limits assumed)": "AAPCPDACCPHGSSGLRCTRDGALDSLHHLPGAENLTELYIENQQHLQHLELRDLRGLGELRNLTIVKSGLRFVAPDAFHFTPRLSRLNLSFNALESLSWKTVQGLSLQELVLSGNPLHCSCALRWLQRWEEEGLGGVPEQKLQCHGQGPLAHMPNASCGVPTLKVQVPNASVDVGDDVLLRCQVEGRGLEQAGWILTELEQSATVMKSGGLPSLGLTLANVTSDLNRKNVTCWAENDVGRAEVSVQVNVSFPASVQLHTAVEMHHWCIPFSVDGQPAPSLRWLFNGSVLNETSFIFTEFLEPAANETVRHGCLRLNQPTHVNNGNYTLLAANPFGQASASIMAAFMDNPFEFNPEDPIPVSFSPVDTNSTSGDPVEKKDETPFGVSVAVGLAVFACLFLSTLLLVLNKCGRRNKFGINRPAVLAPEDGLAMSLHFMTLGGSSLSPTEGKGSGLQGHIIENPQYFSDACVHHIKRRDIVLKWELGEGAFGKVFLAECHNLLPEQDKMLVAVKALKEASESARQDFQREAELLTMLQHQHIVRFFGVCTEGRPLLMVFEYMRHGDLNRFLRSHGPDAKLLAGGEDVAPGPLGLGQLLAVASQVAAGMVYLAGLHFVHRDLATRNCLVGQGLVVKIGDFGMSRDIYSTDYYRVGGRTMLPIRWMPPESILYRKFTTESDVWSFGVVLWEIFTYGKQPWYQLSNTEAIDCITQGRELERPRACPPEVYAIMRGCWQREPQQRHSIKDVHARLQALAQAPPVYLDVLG", "test": "Inhibition of human TRKA at 1 uM using fluorescently labeled peptide substrate measured after 3 hrs by microfluidic mobility shift assay relative to control", "method_in_brief": "as §3"}, "[6]": {"biological_target": "Sphingosine kinase 1 (Homo sapiens) (UniProt Q9NYA1)", "sequence (Q9NYA1 whole entry)": "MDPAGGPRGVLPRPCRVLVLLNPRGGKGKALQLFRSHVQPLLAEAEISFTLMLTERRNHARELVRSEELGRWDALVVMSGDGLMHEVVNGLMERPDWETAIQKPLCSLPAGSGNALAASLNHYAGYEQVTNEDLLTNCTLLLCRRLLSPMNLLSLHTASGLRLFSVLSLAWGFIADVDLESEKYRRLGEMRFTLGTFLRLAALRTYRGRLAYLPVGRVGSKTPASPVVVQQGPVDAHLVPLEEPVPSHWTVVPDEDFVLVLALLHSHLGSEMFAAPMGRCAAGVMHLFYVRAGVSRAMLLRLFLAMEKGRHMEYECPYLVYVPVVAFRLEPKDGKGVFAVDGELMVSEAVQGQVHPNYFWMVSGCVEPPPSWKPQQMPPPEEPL", "test": "Inhibition of human SPHK1 at 1 uM using fluorescently labeled peptide substrate measured after 3 hrs by microfluidic mobility shift assay relative to control", "method_in_brief": "as §3"}, "[7]": {"test": "AUC in Swiss mouse at 1 mg/kg, po via gavage by LC-MS/MS analysis", "format": "ADME, organism-based", "design": "dose 1 mg/kg", "settings": "in vivo", "method_in_brief": "as §2"}, "[8]": {"system": "HCT-116", "test": "Antitumor activity against human HCT-116 cells xenografted in CD1 nude mouse assessed as tumor growth inhibition at 2.5 mg/kg, po administered once daily for 21 days and measured on day 3", "format": "functional, organism-based", "settings": "time 21.0 day", "method_in_brief": "as §4"}, "[9]": {"system": "PC-3", "test": "Antiproliferative activity against human PC-3 cells after 48 hrs by MTT assay", "format": "functional, cell-based", "settings": "PC-3, 48 h", "method_in_brief": "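PC3 cells grown in RPMI 1640 with 10% FBS and 1% penicillin/streptomycin at 37 °C, 5% CO2, seeded at 10000 cells/well. Treated 48 h across 20 µM–0.001 µM. MTT (5 mg/mL in PBS) added for 4 h, then DMSO solubilization and absorbance at 550 nm. Four-parameter nonlinear fit of % inhibition.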"}, "[10]": {"test": "Elimination half life in Swiss mouse at 3 mg/kg, po via gavage by LC-MS/MS analysis", "format": "ADME, organism-based", "settings": "in vivo, read-out: beta t1/2 (converted)", "method_in_brief": "as §2"}, "[11]": {"test": "AUC in Swiss mouse at 3 mg/kg, po via gavage by LC-MS/MS analysis", "format": "ADME, organism-based", "design": "dose 3 mg/kg", "settings": "in vivo", "method_in_brief": "as §2"}, "[12]": {"system": "A2780", "test": "Antiproliferative activity against human A2780 cells after 48 hrs by MTT assay", "format": "functional, cell-based", "settings": "A2780, 48 h", "method_in_brief": "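A2780 cells grown in DMEM with 10% FBS, L-glutamine and antibiotics, seeded at 10000 cells/well and allowed to adhere overnight. Treated 48 h across 20 µM–0.001 µM. MTT (5 mg/mL in PBS) added for 4 h, formazan dissolved in DMSO, absorbance read at 550 nm. % inhibition fit to a four-parameter log inhibitor vs response curve.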"}, "[13]": {"test": "Toxicity in Swiss mouse assessed as body weight loss at 10 mg/kg, po administered twice daily via gavage for 5 days and measuring daily during compound dosing", "format": "organism-based", "settings": "in vivo, 120 h, time 5 day", "method_in_brief": "(§5)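 Female Swiss mice (3 treated, 2 vehicle controls) received oral gavage twice daily for 5 days, with compound formulated in 0.5% CMC and Tween 80. Body weight, body temperature, body coat, feed intake, eyes, feces and general activity were observed daily.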"}, "[14]": {"test": "Toxicity in Swiss mouse assessed as loss of appetite at 10 mg/kg, po administered twice daily via gavage for 5 days and measuring daily during compound dosing", "format": "organism-based", "settings": "in vivo, 120 h, time 5 day", "method_in_brief": "as §5"}, "[15]": {"test": "Tmax in Swiss mouse at 1 mg/kg, po via gavage by LC-MS/MS analysis", "format": "ADME, organism-based", "settings": "in vivo", "method_in_brief": "(§6)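 Female Swiss mice (n=3/group) were fasted overnight, then gavaged with compound in 0.5% CMC/0.5% Tween 80 at 10 mL/kg. Serial blood samples at 0.16, 0.5, 1, 2, 4, 6 and 8 h were taken into heparinized tubes and spun to plasma. Plasma was extracted with acetonitrile containing verapamil (400 ng/mL) and quantified by LC-MS/MS against plasma calibration curves. Tmax was derived from the concentration–time profile.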"}, "[16]": {"test": "Tmax in Swiss mouse at 3 mg/kg, po via gavage by LC-MS/MS analysis", "format": "ADME, organism-based", "settings": "in vivo", "method_in_brief": "as §6"}, "[17]": {"biological_target": "Phosphatidylinositol 4,5-bisphosphate 3-kinase catalytic subunit alpha isoform (Homo sapiens) (UniProt P42336)", "sequence (P42336 whole entry, canonical isoform)": "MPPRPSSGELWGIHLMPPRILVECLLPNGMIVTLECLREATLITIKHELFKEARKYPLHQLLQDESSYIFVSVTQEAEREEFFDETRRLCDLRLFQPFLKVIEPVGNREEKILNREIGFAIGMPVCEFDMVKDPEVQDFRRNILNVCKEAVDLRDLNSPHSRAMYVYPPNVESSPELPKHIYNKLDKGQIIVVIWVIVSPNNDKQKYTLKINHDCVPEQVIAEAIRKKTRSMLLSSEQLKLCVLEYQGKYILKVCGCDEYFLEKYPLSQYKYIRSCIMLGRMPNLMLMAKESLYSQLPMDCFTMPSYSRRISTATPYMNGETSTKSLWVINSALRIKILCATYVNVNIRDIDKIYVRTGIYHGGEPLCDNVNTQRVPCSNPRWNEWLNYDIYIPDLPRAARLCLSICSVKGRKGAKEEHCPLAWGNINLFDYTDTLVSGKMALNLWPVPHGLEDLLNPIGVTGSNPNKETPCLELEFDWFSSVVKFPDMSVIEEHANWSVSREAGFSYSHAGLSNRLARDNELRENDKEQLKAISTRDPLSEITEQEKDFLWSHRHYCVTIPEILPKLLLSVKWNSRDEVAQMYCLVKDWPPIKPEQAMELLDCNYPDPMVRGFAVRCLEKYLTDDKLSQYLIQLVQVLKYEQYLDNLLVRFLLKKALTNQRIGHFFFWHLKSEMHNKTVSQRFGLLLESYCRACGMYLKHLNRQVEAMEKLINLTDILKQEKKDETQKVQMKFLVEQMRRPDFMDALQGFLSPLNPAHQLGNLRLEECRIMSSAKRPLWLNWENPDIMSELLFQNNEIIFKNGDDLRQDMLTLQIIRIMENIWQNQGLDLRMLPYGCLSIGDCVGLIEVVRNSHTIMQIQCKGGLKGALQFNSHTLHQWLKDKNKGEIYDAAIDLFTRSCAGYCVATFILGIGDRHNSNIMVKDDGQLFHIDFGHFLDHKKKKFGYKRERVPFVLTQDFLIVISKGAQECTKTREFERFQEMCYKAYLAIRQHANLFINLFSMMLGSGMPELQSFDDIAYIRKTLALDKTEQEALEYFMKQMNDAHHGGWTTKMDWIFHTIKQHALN", "test": "Inhibition of human PI3kalpha at 1 uM using fluorescently labeled peptide substrate measured after 3 hrs by microfluidic mobility shift assay relative to control", "method_in_brief": "as §3"}, "[18]": {"system": "SK-OV-3", "test": "Antitumor activity against human SK-OV-3 cells xenografted in CD1 nude mouse assessed as tumor growth inhibition at 2.5 mg/kg, po administered once daily for 27 days and measured on day 3", "format": "functional, organism-based", "settings": "time 27.0 day", "method_in_brief": "as §1"}, "[19]": {"test": "Toxicity in Swiss mouse assessed as morphological changes in kidney at 30 mg/kg, po administered twice daily via gavage for 5 days and measured post last dose", "format": "organism-based", "settings": "in vivo, 120 h, time 5 day", "method_in_brief": "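Female Swiss mice (3 treated, 2 controls) were gavaged twice daily for 5 days, with compound in 0.5% CMC and Tween 80. After the last dosing the animals were sacrificed. Liver, kidney, lung, uterus and brain were excised and inspected visually for morphology and color change.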"}, "[20]": {"biological_target": "Inhibitor of nuclear factor kappa-B kinase subunit epsilon (Homo sapiens) (UniProt Q14164)", "sequence (Q14164 whole entry)": "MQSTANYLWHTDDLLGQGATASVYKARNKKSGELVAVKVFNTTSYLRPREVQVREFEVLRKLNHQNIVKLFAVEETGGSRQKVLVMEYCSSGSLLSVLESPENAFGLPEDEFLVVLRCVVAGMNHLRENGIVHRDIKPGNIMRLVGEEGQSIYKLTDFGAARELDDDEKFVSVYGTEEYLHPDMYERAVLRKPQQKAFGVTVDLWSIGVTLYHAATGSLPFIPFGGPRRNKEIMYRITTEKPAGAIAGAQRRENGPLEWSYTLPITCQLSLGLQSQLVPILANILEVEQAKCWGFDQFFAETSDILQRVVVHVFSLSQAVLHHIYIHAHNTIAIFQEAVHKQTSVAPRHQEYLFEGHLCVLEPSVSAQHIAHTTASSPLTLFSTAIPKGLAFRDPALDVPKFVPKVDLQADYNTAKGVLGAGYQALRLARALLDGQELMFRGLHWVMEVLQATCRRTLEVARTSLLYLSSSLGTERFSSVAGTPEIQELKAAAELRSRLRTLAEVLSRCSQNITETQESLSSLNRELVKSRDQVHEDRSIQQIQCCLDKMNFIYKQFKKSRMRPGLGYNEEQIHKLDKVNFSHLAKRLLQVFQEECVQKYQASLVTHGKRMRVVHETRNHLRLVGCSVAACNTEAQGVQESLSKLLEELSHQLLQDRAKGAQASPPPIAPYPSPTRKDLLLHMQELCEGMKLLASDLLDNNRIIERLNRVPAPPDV", "test": "Inhibition of human IKBKE at 1 uM using fluorescently labeled peptide substrate measured after 3 hrs by microfluidic mobility shift assay relative to control", "method_in_brief": "as §3"}, "[21]": {"biological_target": "Glycogen synthase kinase-3 beta (Homo sapiens) (UniProt P49841)", "sequence (P49841 whole entry, looked up)": "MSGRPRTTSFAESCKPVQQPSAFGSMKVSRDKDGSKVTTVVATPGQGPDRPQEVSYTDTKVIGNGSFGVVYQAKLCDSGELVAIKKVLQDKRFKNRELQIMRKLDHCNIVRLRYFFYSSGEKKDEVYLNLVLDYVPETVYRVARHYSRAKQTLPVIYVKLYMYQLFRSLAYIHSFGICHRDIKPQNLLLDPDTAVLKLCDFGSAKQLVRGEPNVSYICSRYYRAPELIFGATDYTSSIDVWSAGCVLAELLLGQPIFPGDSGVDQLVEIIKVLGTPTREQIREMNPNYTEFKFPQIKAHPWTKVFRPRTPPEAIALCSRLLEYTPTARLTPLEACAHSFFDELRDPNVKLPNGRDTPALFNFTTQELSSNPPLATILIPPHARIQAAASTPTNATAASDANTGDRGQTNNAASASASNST", "test": "Inhibition of human GSK3B at 1 uM using fluorescently labeled peptide substrate measured after 3 hrs by microfluidic mobility shift assay relative to control", "method_in_brief": "as §3"}, "[22]": {"biological_target": "RAC-gamma serine/threonine-protein kinase (Homo sapiens) (UniProt Q9Y243)", "sequence (Q9Y243 whole entry)": "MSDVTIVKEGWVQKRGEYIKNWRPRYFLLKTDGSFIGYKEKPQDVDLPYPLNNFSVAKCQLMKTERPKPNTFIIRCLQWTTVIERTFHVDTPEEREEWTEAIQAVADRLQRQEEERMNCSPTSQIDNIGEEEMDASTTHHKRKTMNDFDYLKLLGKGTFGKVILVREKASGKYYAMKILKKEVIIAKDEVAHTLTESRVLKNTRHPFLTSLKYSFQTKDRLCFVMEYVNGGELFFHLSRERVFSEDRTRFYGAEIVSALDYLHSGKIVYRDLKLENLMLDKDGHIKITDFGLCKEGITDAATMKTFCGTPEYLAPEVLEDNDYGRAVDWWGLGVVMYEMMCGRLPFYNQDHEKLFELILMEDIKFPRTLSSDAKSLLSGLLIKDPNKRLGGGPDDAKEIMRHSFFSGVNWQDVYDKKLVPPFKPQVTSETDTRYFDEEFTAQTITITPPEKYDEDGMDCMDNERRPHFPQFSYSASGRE", "test": "Inhibition of human AKT3 at 1 uM using fluorescently labeled peptide substrate measured after 3 hrs by microfluidic mobility shift assay relative to control", "method_in_brief": "as §3"}}, "note": "The source made the active and inactive calls. The calls are words filed in the database; no cut-off is given here.", "data": [{"smiles": "CN(C)C(=O)c1ccc(Oc2nc(-c3cnc(N)s3)nc(N3CCOCC3)n2)cc1", "values": [{"measurement": "Activity", "setting": "[1]", "result": "Dose-dependent effect"}, {"measurement": "Cmax", "setting": "[2]", "result": 12.6, "unit": "µM"}, {"measurement": "inhibition", "setting": "[3]", "result": 9, "unit": "%"}, {"measurement": "Activity", "setting": "[4]", "result": "Dose-dependent effect"}, {"measurement": "inhibition", "setting": "[5]", "result": 3, "unit": "%"}, {"measurement": "inhibition", "setting": "[6]", "result": -1, "unit": "%"}, {"measurement": "AUC", "setting": "[7]", "result": 26.9, "unit": "µM·h"}, {"measurement": "TGI", "setting": "[8]", "result": "Active"}, {"measurement": "EC50", "setting": "[9]", "result": 480, "unit": "nM"}, {"measurement": "half-life", "setting": "[10]", "result": 2.7, "unit": "h"}, {"measurement": "AUC", "setting": "[11]", "result": 32.1, "unit": "µM·h"}, {"measurement": "IC50", "setting": "[12]", "result": 230, "unit": "nM"}, {"measurement": "Activity", "setting": "[13]", "result": "Non-Toxic"}, {"measurement": "Activity", "setting": "[14]", "result": "Non-Toxic"}, {"measurement": "Tmax", "setting": "[15]", "result": 1.33, "unit": "h"}, {"measurement": "Tmax", "setting": "[16]", "result": 1.5, "unit": "h"}, {"measurement": "inhibition", "setting": "[17]", "result": 86, "unit": "%"}, {"measurement": "TGI", "setting": "[18]", "result": "Active"}, {"measurement": "Activity", "setting": "[19]", "result": "Non-Toxic"}, {"measurement": "inhibition", "setting": "[20]", "result": -1, "unit": "%"}, {"measurement": "inhibition", "setting": "[21]", "result": -1, "unit": "%"}, {"measurement": "inhibition", "setting": "[22]", "result": -1, "unit": "%"}]}]}
